Columns and labels:
SF-268 = experiment: Anticancer activity against human SF268 cells assessed as cell growth at 100 uM after 48 hrs by SRB assay; type: functional; settings: SF-268, 48 h, read-out: Activity
Method in brief: (§1)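 NCI one-dose primary screen on a three-line panel (breast MCF7, lung NCI-H460, CNS SF-268). Cells were inoculated and preincubated 24–48 h, then exposed to a single concentration of 10−4 M for 48 h. The endpoint was sulforhodamine B protein staining, and results are expressed as percent growth relative to untreated control cells. Negative values denote cytotoxicity.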

NCI-H23 = experiment: Growth inhibition of human NCI-H23 cells after 48 hrs by SRB assay; type: functional; settings: NCI-H23, 48 h
Method in brief: (§2)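 NCI five-dose assay against the ~60-cell-line panel (nine cancer types). Tenfold dilutions from 10−4 to 10−8 M were used with continuous 48-h exposure and SRB absorbance readout. Percent growth was computed from time-zero, control and treated absorbances. GI50 is the concentration giving 50% lower net protein increase than controls. Values not reached are reported as beyond the tested range.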

U-251 = experiment: Growth inhibition of human U251 cells after 48 hrs by SRB assay; type: functional; settings: U-251, 48 h
Method in brief: (§3)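 NCI ~60-cell-line five-dose screen. Cells were preincubated 24-48 h, then given compound at 10-fold dilutions from 10^-4 to 10^-8 M with 48 h continuous exposure. SRB protein stain was read by absorbance at time zero, in untreated control and with drug. GI50 was derived from [(Ti-Tz)/(C-Tz)]x100=50, TGI from Ti=Tz, and LC50 from [(Ti-Tz)/Tz]x100=-50.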

[1] = Acute toxicity in ip dosed white mouse; type: organism-based; settings: in vivo
Method in brief: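 White male mice, 23-25 g, dosed intraperitoneally with compound dissolved in 0.9% NaCl saline plus 1-2 drops Polysorbate 80 (Tween-80). Solutions prepared immediately before use. Doses ranged 100-1000 mg/kg, testing 4 or 5 doses with 6 animals per dose. LD50 derived by the Litchfield-Wilcoxon method.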

CCRF-CEM = experiment: Growth inhibition of human CCRF-CEM cells after 48 hrs by SRB assay; type: functional; method in brief: as §2
MDA-MB-231 = experiment: Growth inhibition of human MDA-MB-231/ATCC cells after 48 hrs by SRB assay; type: functional; settings: MDA-MB-231, 48 h; method in brief: as §2
[2] = Growth inhibition of human 786-O cells after 48 hrs by SRB assay; type: functional; settings: 786-0, 48 h; method in brief: as §2
[3] = Growth inhibition of human […] cells after 48 hrs by SRB assay; type: functional; method in brief: as §2
M14 = experiment: Growth inhibition of human M14 cells after 48 hrs by SRB assay; type: functional; settings: M14, 48 h; method in brief: as §2
[4] = Growth inhibition of human HOP92 cells after 48 hrs by SRB assay; type: functional; settings: HOP-92, 48 h; method in brief: as §2
PC-3 = experiment: Growth inhibition of human PC3 cells after 48 hrs by SRB assay; type: functional; settings: PC-3, 48 h; method in brief: as §2
MCF7 = experiment: Anticancer activity against human MCF7 cells assessed as cell growth at 100 uM after 48 hrs by SRB assay; type: functional; settings: MCF7, 48 h, read-out: Activity; method in brief: as §1
[5] = system: Trypanosoma brucei brucei; experiment: Antitrypanosomal activity against bloodstream form of Trypanosoma brucei brucei strain 90-13 assessed as inhibition of parasite growth at 1 ug/ml after 72 hrs by resazurin reduction test; type: functional; settings: strain 90-13, 72 h
Method in brief: (§4)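 Trypanosoma brucei brucei 90-13 bloodstream forms, grown in HMI9 with 10% FCS at 37 °C under 5% CO2. Log-phase parasites were seeded at 10^5 cells/mL with or without inhibitor, with stocks prepared in DMSO. After 72 h, resazurin was added and fluorescence was read at 530/590 nm after a further 4 h. Percent growth inhibition was calculated versus drug-free parasites, with DMSO as control.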

NCI-H460 [6] = experiment: Anticancer activity against human NCI-H460 cells assessed as cell growth at 100 uM after 48 hrs by SRB assay; type: functional; settings: NCI-H460, 48 h, read-out: Activity; method in brief: as §1
[7] = system: Trypanosoma brucei brucei; experiment: Antitrypanosomal activity against bloodstream form of Trypanosoma brucei brucei strain 90-13 assessed as inhibition of parasite growth at 10 ug/ml after 72 hrs by resazurin reduction test; type: functional; settings: strain 90-13, 72 h; method in brief: as §4
LOX IMVI = experiment: Growth inhibition of human LOXIMVI cells after 48 hrs by SRB assay; type: functional; method in brief: as §2
NCI/ADR-RES = experiment: Growth inhibition of human NCI/ADR-RES cells after 48 hrs by SRB assay; type: functional; method in brief: as §2
HCT-116 = experiment: Growth inhibition of human HCT116 cells after 48 hrs by SRB assay; type: functional; settings: HCT-116, 48 h; method in brief: as §2
KM12 = experiment: Growth inhibition of human KM12 cells after 48 hrs by SRB assay; type: functional; settings: KM12, 48 h; method in brief: as §2
BT-549 = experiment: Growth inhibition of human BT549 cells after 48 hrs by SRB assay; type: functional; settings: BT-549, 48 h; method in brief: as §2
NCI-H460 [8] = experiment: Growth inhibition of human NCI-H460 cells after 48 hrs by SRB assay; type: functional; settings: NCI-H460, 48 h; method in brief: as §2
HOP-62 = experiment: Growth inhibition of human HOP62 cells after 48 hrs by SRB assay; type: functional; settings: HOP-62, 48 h; method in brief: as §2
MOLT-4 = experiment: Growth inhibition of human MOLT4 cells after 48 hrs by SRB assay; type: functional; settings: MOLT-4, 48 h; method in brief: as §2
SR = experiment: Growth inhibition of human SR cells after 48 hrs by SRB assay; type: functional; method in brief: as §3
[9] = Growth inhibition of human SF539 cells after 48 hrs by SRB assay; type: functional; settings: SF-539, 48 h; method in brief: as §2

Work on `COc1ccc2cc(C(=O)Nc3cccc(C(F)(F)F)c3)sc(=O)c2c1OC` yielded a growth at 100 µM (SF-268) of 49%, a GI50 (NCI-H23) of 6.46 µM and a TGI (NCI-H23; read-out: pTGI (converted)) of 18.6 µM. It also gave a GI50 (U-251) of 3.16 µM, a TGI (U-251; read-out: pTGI (converted)) of 11 µM and an LD50 [1] of 750 mg/kg. The GI50 (CCRF-CEM) was 12 µM, the TGI (CCRF-CEM; read-out: pTGI (converted)) was 91.2 µM and the GI50 (MDA-MB-231) was 2.09 µM. For the same compound, the TGI (MDA-MB-231; read-out: pTGI (converted)) was 5.37 µM, the GI50 [2] was 3.39 µM and the TGI ([2]; read-out: pTGI (converted)) was 12.3 µM. It also gave a GI50 [3] of 2.04 µM, a TGI ([3]; read-out: pTGI (converted)) of 5.75 µM and a GI50 (M14) of 7.76 µM. For the same compound, the TGI (M14; read-out: pTGI (converted)) was 20 µM, the GI50 [4] was 3.02 µM and the TGI ([4]; read-out: pTGI (converted)) was 10 µM. The GI50 (PC-3) was 4.68 µM, the TGI (PC-3; read-out: pTGI (converted)) was 19.5 µM and the growth at 100 µM (MCF7) was 45%. It also gave an inhibition at 1 µg/mL [5] of -9.98%, a growth at 100 µM (NCI-H460 [6]) of 4% and an inhibition at 10 µg/mL [7] of 5.46%. It also gave a GI50 (LOX IMVI) of 6.92 µM, a TGI (LOX IMVI; read-out: pTGI (converted)) of 21.9 µM and a GI50 (NCI/ADR-RES) of 8.43 µM. For the same compound, the TGI (NCI/ADR-RES; read-out: pTGI (converted)) was 21.9 µM, the GI50 (HCT-116) was 3.39 µM and the TGI (HCT-116; read-out: pTGI (converted)) was 14.5 µM. The GI50 (KM12) was 9.55 µM, the TGI (KM12; read-out: pTGI) was greater than 100 µM and the GI50 (BT-549) was 2.45 µM. For the same compound, the TGI (BT-549; read-out: pTGI (converted)) was 7.08 µM, the GI50 (NCI-H460 [8]) was 5.37 µM and the TGI (NCI-H460 [8]; read-out: pTGI) was greater than 100 µM. The GI50 (HOP-62) was 5.37 µM, the TGI (HOP-62; read-out: pTGI (converted)) was 16.2 µM and the GI50 (MOLT-4) was 5.62 µM. For the same compound, the TGI (MOLT-4; read-out: pTGI (converted)) was 25.7 µM.

`Cc1cc(NC(=O)c2cc3ccccc3c(=O)s2)no1` gave a growth at 100 µM (SF-268) of 86%, a GI50 (SR) of 0.339 µM and a TGI (SR; read-out: pTGI (converted)) greater than 100 µM. It also gave a growth at 100 µM (MCF7) of 85%, a growth at 100 µM (NCI-H460 [6]) of 31% and a GI50 [9] of 30.2 µM. For the same compound, the TGI ([9]; read-out: pTGI (converted)) was greater than 100 µM.
